For nine molecules, Inhibition results are on record in ChEMBL document CHEMBL1123074, “Aromatase inhibitors. Synthesis and biological activity of androstenedione derivatives” (J Med Chem, 1985).

As usually defined, the Inhibition is the drop in the measured response relative to a control, in per cent.

Data set [1] deals with T1, Aromatase (Homo sapiens, UniProt P11511).
T1 sequence (P11511 whole entry): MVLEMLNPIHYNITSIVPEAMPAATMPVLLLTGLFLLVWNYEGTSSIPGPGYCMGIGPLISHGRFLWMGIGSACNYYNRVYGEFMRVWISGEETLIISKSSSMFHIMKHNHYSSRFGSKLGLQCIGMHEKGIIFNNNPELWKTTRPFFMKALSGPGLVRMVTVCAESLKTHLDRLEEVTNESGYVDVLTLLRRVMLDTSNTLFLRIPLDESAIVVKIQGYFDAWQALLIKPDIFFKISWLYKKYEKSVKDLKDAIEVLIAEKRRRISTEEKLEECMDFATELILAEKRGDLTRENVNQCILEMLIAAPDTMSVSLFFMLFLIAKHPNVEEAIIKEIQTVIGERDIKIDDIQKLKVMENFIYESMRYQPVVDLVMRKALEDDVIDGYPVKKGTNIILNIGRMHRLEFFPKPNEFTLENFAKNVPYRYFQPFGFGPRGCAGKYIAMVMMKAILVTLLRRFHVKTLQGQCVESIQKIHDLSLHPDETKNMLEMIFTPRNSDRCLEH
Briefly: Percent inhibition of human placental Cytochrome P450 19A1 at 1:1 inhibitor: androstenedione (0.7 uM) ratio. In short, it runs like this:
(§1)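 Human term placental microsomes (0.3-0.9 mg protein) incubated with test compound at stated inhibitor:substrate ratio, [4-14C]androstenedione, 0.7 μM androstenedione and NADPH-generating system (NADP, glucose 6-phosphate, glucose-6-phosphate dehydrogenase) in 0.1 M phosphate buffer pH 7.4, 30 min, 37 °C under oxygen. Stopped with [6,7-3H2]estradiol/estrone recovery markers and carriers; estrogens extracted, TLC-purified, quantified versus control.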

Data set [2] concerns the target T1, Aromatase. The data set is described as follows: Percent inhibition of human placental Cytochrome P450 19A1 at 3:1 inhibitor: androstenedione (0.7 uM) ratio. In short, it runs like this: as §1
Data set [3] deals with T1, Aromatase. Briefly: Percent inhibition of human placental Cytochrome P450 19A1 at 6:1 inhibitor: androstenedione (0.7 uM) ratio. The method, boiled down:
as §1

Consider `CC12CCC3C(C=CC4=C(O)C(=O)CCC43C)C1CCC2=O` (stereo unspecified), for which the Inhibition is 8% on Aromatase [1] and 30% on Aromatase [2].
The like results for `C[C@]12C=CC(=O)C=C1C=C[C@@H]1[C@@H]2CC[C@]2(C)C(=O)CC[C@@H]12` were, in that order, 69% and 83%.
The corresponding values for `CC12C=CC(=O)C(O)=C1CCC1C2CCC2(C)C(=O)CCC12` (stereo unspecified) are 66% and 84%.
The corresponding values for `CC(=O)OC1=C2CCC3C4CCC(=O)C4(C)CCC3C2(C)CCC1=O` (stereo unspecified) are 81% and 90%.
On to `CC12CCC3C(CCC4=C(OC(=O)CCC(=O)O)C(=O)CCC43C)C1CCC2=O` (stereo unspecified), for which the Inhibition at Aromatase [2] came to 70%.
Turning to `COC1=C2CCC3C4CCC(=O)C4(C)CCC3C2(C)CCC1=O` (stereo unspecified), the Inhibition amounted to 7% on Aromatase [2] and 28% at Aromatase [3].
For the molecule `C[C@]12CCC(=O)C(O)=C1CC[C@@H]1[C@@H]2CC[C@]2(C)C(=O)CC[C@@H]12` [FORMESTANE], the values for the Inhibition on Aromatase [1] and on Aromatase [2] were 89% and 91%, respectively.
Consider `CC12CCC3C(CCC4=C(Cl)C(=O)CCC43C)C1CCC2=O` (stereo unspecified), for which the Inhibition at Aromatase [2] was 9%; at Aromatase [3], 43%.
As for `CC12CCC3C(CC(=O)C4=CC(=O)CCC43C)C1CCC2=O` (stereo unspecified), the Inhibition on Aromatase [2] was 78%.
